# Assay outcomes: PubChem, several laboratories
# An excerpt weighted towards active compounds, which were near 1.5% of everything screened.
# NTR1 ag – agonists of human NTR1, primary screen, imaging, U2OS cells, beta-arrestin-GFP, high content; NTR1-U2OS beta-arrestin-GFP spot imaging, agonist mode; activation, % at 20 µM; 330,000 compounds, 0.17% hits; AID 493036, 2011;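 active = activation at or above 40% of the spot to cytoplasm intensity ratio, with at least 20 cells analyzed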;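 also: 0% = DMSO without peptide and 100% = 100 nM NTR1 peptide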
# CXCR6 inh – CXCR6 receptor inhibitors, primary screen, cell-based, beta-arrestin, luminescence, CHO-K1 PathHunter, 1536-well. inhibition, % at 20 µM. 360,000 compounds, 0.36% hits. AID 602244, 2012; in the data active = inhibition above about 34%, passing the limit was not always enough;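 also: antagonist mode with CXCL16 agonist at 10 nM final; 0% = 10 nM CXCL16 with DMSO and 100% = unstimulated wells without agonist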
# APJ antagonist – antagonists of human apelin receptor APJ, primary screen, CHO-K1 cells, beta-arrestin complementation, luminescence | P35414 | 330,000 compounds, 0.32% hits | inhibition, % at 20 µM;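 active = inhibition above about 40% at 20 µM, limit read from the data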;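 also: cells challenged with 10 nM apelin-13 agonist together with compound; plate controls were apelin-13 plus DMSO wells for no effect and DMSO wells lacking apelin-13 for full effect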
# HTR2A ag – mouse Htr2a agonists via beta-arrestin recruitment, primary screen, cell-based, luminescence; 5-hydroxytryptamine receptor 2A (Mus musculus), P35363; CHO-K1 mHTR2A beta-arrestin complementation; percent of 30 µM serotonin response; activation, % at 7.6 µM; 360,000 compounds, 0.66% hits; AID 624169, 2012;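 active = activation above a run cutoff, the mean activation of all tested compounds plus 3 SD, cut at about 14% in these data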;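 also: 0% = plate median of compound wells and 100% = 30 µM serotonin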
# CCR6 antag – CCR6 receptor antagonists, primary screen, cell-based, CHO-K1, luminescence, beta-arrestin, uHTS; inhibition, % at 20 µM; CHO-K1 CCR6 PathHunter beta-arrestin, CCL20-stimulated; 340,000 compounds, 0.49% hits; C-C chemokine receptor type 6 (Homo sapiens), P51684;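 active = compounds whose inhibition of the agonist-driven luminescence signal at 20 µM reaches about 50%, limit read from the data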;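 also: cells stimulated with CCL20 at 14 nM final; plate controls were DMSO with CCL20 for no effect and DMSO without agonist for full effect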
# Target sequence (P51684 whole entry, looked up): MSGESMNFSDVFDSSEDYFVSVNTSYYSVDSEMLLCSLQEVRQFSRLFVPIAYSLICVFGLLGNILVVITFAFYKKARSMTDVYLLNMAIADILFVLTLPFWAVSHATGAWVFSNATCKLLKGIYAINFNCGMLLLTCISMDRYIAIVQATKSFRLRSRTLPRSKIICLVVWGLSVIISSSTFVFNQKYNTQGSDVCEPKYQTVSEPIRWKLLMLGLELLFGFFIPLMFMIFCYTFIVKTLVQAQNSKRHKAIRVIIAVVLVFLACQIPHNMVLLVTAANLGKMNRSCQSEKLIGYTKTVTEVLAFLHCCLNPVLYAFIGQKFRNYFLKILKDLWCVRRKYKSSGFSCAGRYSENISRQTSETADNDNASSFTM
# APJ agonist – agonists of human apelin receptor APJ, primary screen, CHO-K1 cells, PathHunter beta-arrestin, luminescence; P35414; 0% DMSO wells, 100% apelin; activation, % at 20 µM; 330,000 compounds, 0.11% hits; AID 2520, 2010;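 active = activation more than six SD over the plate average, tested at 20 µM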;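 also: 0% = DMSO alone and 100% = apelin-13 at 10 nM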
#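 Assay system: CHO-K1 APJ beta-arrestin complementation cell line / Compound: single test compound dose, 20 µM final, 1% DMSO / Times: overnight seeding, 90 min compound at 25 °C, 1 h detection / Technique: beta-gal luminescence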
# * marks the source's active call; other numbers are inactive results; . = not tested or not shown.
SMILES,NTR1 ag,CXCR6 inh,APJ antagonist,HTR2A ag,CCR6 antag,APJ agonist
O=C1C=CC(=O)N1CCCCCCN1C(=O)C=CC1=O,.,.,.,.,103.5*,.
COC(=O)C1=C(C(=O)OC)SC(=C2C(=S)C(C)(C)N(C(=O)C(C)C)c3ccccc32)S1,10.2,31.8,28.6,2.4,52.6*,-4.6
CCN(CC)S(=O)(=O)c1cccc(NC(=O)c2cc3ccccc3o2)c1,2.3,-2.6,14.8,1.1,10.7,5.6
CCc1nc2ccc(C(=O)NCCCN3CCCC3=O)cn2c1N(C)C(=O)COc1ccccc1,.,4.0,.,10.0,.,.
Cc1nn(-c2ccc(Cl)cc2)c(=O)c2ccccc12,-1.1,0.1,23.4,-2.2,3.8,-3.4
Cc1nn(-c2ccccc2)c2sc(C(=O)N(CC(=O)NC(C)(C)C)Cc3ccco3)cc12,1.2,4.9,11.0,-4.5,56.7*,-1.7
O=C(COc1ccccc1)NNc1c2ccccc2nc2ccccc12,13.8,-1.9,-10.4,-8.6,14.2,2.7
CN(Cc1ccc(Cl)cc1)C(c1cc2ccccc2o1)c1nnnn1C(C)(C)C (centres undefined),.,8.7,.,-4.7,.,.
CN[C@@H]1[C@H](O)[C@H](NC)[C@H]2O[C@@]3(O)C(=O)C[C@@H](C)O[C@H]3O[C@@H]2[C@H]1O,-0.5,4.8,-5.3,15.5*,3.4,-3.6
Nc1nc(-c2ccccc2)c(N=Nc2cccc3ccccc23)s1,27.7,42.8*,39.1,-8.8,54.6*,-9.1
CC1CCN(CCC(=O)N/N=C/c2ccc([N+](=O)[O-])cc2)CC1,0.3,4.7,7.8,0.5,-7.4,-1.1
NS(=O)(=O)c1ccc(NC2=CC(c3ccc([N+](=O)[O-])cc3)N(c3ccc(S(N)(=O)=O)cc3)C2=O)cc1 (centres undefined),-0.3,59.7*,31.5,0.5,50.4*,-1.3
CC(C)SC1=NC(C)(C)C=C(/C=C/c2c(Cl)cccc2Cl)N1,0.5,8.6,11.1,-3.7,52.2*,-1.2
CCCn1cc(S(=O)(=O)c2ccc(OC)cc2)c(=O)c2cc(OC)ccc21,1.7,-2.8,18.1,5.4,15.4,-0.2
COc1ccc(NC(=O)c2cccc([N+](=O)[O-])c2)cc1,-0.3,-7.1,-4.1,0.7,2.6,-1.4
COCCNC(=O)/C(C#N)=C/c1ccc(N2CCOCC2)o1,0.0,52.1*,0.4,-3.6,19.1,-0.3
COC(=O)c1[nH]c(C)c(/C(O)=C2\C(=O)C(=O)N(CCN3CCOCC3)C2c2ccco2)c1C (centres undefined),-0.5,-5.3,-3.9,3.7,5.9,2.4
CCN(CC)c1cccc(OC(=O)c2cccnc2Cl)c1,2.2,-1.4,0.0,3.2,10.8,2.2
Nc1nc(-c2ccccc2)c(N=Nc2ccccc2Cl)s1,22.5,57.1*,39.8,-10.7,62.5*,-8.6
Cc1ccc(Cl)cc1N1CCN(C(=O)c2cc3c(=O)n(C)c4ccccc4c3n2C)CC1,15.5,5.5,-27.2,-0.6,1.7,13.3*
CN(C1CCCCC1)C(CNS(=O)(=O)c1ccccc1)c1ccccc1 (centres undefined),-0.4,7.4,12.0,-0.1,15.3,-4.1
